GAA850 FXN act – activators of GAA850 frataxin (FXN) promoter | HEK293 lucGAA850 FXN promoter luciferase reporter, 24 h; percent of 10 µM SAHA response | activation, % at 6 µM | hit rate 0.56% among 360,000;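 active means activation above the average of all compounds screened plus 3 SD, cutoff fixed separately per campaign, cut at about 7.5% in these data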;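 further: 0% = DMSO wells and 100% = 10 µM SAHA wells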
UPR XBP1 act – adaptive UPR (XBP1) activation. CHO-XBP1 luciferase reporter, IRE1-XBP1 UPR activation, luminescence; percent of tunicamycin response, DMSO as zero. activation, % at 20 µM. hit rate 0.33% among 330,000;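 active means versus positive control, 20 µM dose yields 30% or more activation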;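 further: 100% = tunicamycin at 10 µg/mL and 0% = DMSO only wells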
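Test system: CHO-XBP1 luciferase reporter cells | Buffer or medium: Serum-containing F12 medium, 10% FBS | Schedule: 6 h compound exposure at 37 °C, 5% CO2 | Detection: Steady-Glo luciferase glow luminescence, 10 min after reagent addition | Read-out basis: Activation, % of tunicamycin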
CHOP inhibitor – blocks CHOP induction under ER stress | CHO-K1 CHOP-promoter luciferase, tunicamycin-induced, 15-18 h | hit rate 3.8% among 220,000 | inhibition, % at 10 µM | AID 2732;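 active means compounds that reduced the stress-induced luciferase reporter signal by more than about 70% of percent inhibition, limit read from the data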;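 further: 0% = tunicamycin plus vehicle and 100% = wells without tunicamycin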
UPR CHOP act – activators of apoptotic arm of unfolded protein response (CHOP); CHO-CHOP luciferase reporter, UPR activation, luminescence; percent of tunicamycin response over DMSO baseline; activation, % at 10 µM; hit rate 0.34% among 330,000; AID 449763;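 active means at 10 µM dose, activation of 40% or more, normalized to positive control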;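 further: 100% = tunicamycin at 10 µg/mL and 0% = DMSO alone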
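System: CHO-CHOP luciferase reporter cell line | Buffer or medium: F12 medium containing 10% fetal bovine serum | Doses: One dose, 10 µM in 0.5% DMSO | Times: 6 h compound exposure at 37 °C after overnight seeding | Signal: Luciferase luminescence | Read-out: % activation vs tunicamycin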
An asterisk follows results filed as active; · = no result shown. The entries come from a sample that favours hits as a whole.

SMILES	GAA850 FXN act	UPR XBP1 act	CHOP inhibitor	UPR CHOP act
CCCOP(=O)(c1ccc(N(C)C)cc1)C(O)c1c(Cl)cccc1Cl (centres undefined)	4	-3	·	0
Cc1ccc(NC(=O)C(=O)NNC(=O)c2ccccc2C)cc1Cl	0	0	71*	-2
Cc1csc(NC(=O)C2CCN(S(=O)(=O)c3cccs3)CC2)n1	-2	-2	-13	1
CSc1ccccc1NC(=O)C1(C)CCN1C(=O)Cc1ccccc1Cl (centres undefined)	-1	·	·	·
C=C(C)COc1ccc(-c2ncncc2-c2ccc(Br)cc2)c(O)c1	2	2	·	2
CCC(=O)N1CCC1(C)C(=O)Nc1cc(-c2ccccc2)nn1C (centres undefined)	2	·	·	·
CCNc1nc(Oc2ccc(Cl)cc2Cl)cc(C(F)(F)F)n1	-1	-1	54	-2
Oc1cccc(C(O)CNCc2ccc(OCc3ccc(Cl)cc3Cl)cc2)c1 (centres undefined)	5	2	104*	-1
O=c1c2c(nc3cc(-c4ccccc4)[nH]n13)CCC2	3	-2	·	-2
C[C@@H]1CN([C@@H](C)CO)C(=O)CCCn2cc(nn2)CO[C@H]1CN(C)S(=O)(=O)c1ccc2ccccc2c1	1	·	·	·
CCOC(=O)C1=C(C)NC(C)=C(C(=O)OC)C1c1cccc(Cl)c1Cl (centres undefined)	2	-5	68	10
Cc1ccc(CNc2oc(COc3ccccc3Cl)nc2C#N)cc1	5	-4	85*	1
Cn1c(SCc2c(Cl)cccc2Cl)nc(C(F)(F)F)cc1=O	-2	2	82*	1
O=C(CNS(=O)(=O)c1ccc(Cl)cc1)N1CCN(c2ccc(F)cc2)CC1	-1	-2	·	2
Cc1cccc(C)c1OCC(=O)N=Nc1c(O)[nH]c2ccc(Br)cc12	-3	24	-10	1
O=c1cc(N2CCN(c3cccc(Cl)c3)CC2)[nH]c(=O)n1C1CCCCC1	0	6	74*	-3
Oc1ccc(N2CCN(c3ncnc4sc(-c5ccccc5)cc34)CC2)cc1	1	·	36	·
COc1ccc(-c2ccc(-c3noc(-c4ccco4)n3)c(OC)n2)cc1	1	2	72*	0
CCC(C)(O)c1cnc(CC(C)C)c(=O)n1O (centres undefined)	-1	·	·	·
O=c1cc2c(nn1Cc1ccc(Cl)cc1)-c1ccccc1CC2	1	-3	88*	0
COc1cc(OC)c(C(=O)c2ccccc2[N+](=O)[O-])c(OC)c1	-1	·	·	·
Cn1c(C(=O)Nc2ccccc2)cc2sccc21	5	1	1	3
COc1cccc(C(=O)NNC(=O)c2ccccc2)c1	3	-5	·	3
CCOC(=O)/C(N=Nc1c(C)n(C)n(-c2ccccc2)c1=O)=C(\C)O	1	-1	12	2
C=CCn1c(SCc2nc3ccccc3c(=O)[nH]2)nnc1-c1cc2cc(Cl)ccc2o1	6	7	83*	0
SMILES	GAA850 FXN act	UPR XBP1 act	CHOP inhibitor	UPR CHOP act
COc1ccc(S(=O)(=O)NC(=O)C2(C)CCN2C(=O)CC2CC2)cc1 (centres undefined)	-4	·	·	·
Cc1cccc(OCC(=O)Nc2ccc3c4c(cccc24)CC3)c1C	-1	3	-31	3
Cc1[nH]n(-c2ccccc2)c(=S)c1C=Nc1ccc([N+](=O)[O-])cc1	2	·	80*	·
CC[C@]12c3[nH]c4ccc(Cl)cc4c3CCN1C(=O)[C@@H](CC(=O)NCC13CC4CC(CC(C4)C1)C3)C[C@@H]2C(=O)N1CCN(C(=O)C2CC2)CC1	6	21	·	18
C[C@@H]1CCCCO[C@H](CN(C)C(=O)Cc2ccccc2)[C@@H](C)CN([C@H](C)CO)C(=O)c2cc(N(C)C)ccc2O1	0	·	·	·
Cc1cc(NC(=O)CSc2nc(C(C)C)nc3sc4c(c23)CCCC4)no1	3	6	77*	1
CC1(C(=O)NCc2ccco2)CCN1C(=O)C1(c2ccccc2)CC1 (centres undefined)	1	·	·	·
CCCCCCCCOC(=O)c1c(CSC(=N)N)n(C)c2cc(Br)c(OC(C)=O)cc12	0	-8	100*	0
Cc1cccc(NC(=S)N(CCc2nc3cc(C)c(C)cc3[nH]2)Cc2cccnc2)c1	1	4	80*	2
O=C1C=CC(=O)N1Nc1ccc(Br)cc1	1	1	-5	1
Cc1ccc(OCCn2c(C)c(/C=N/n3cnnc3)c3ccccc32)cc1	1	5	81*	0
CCOc1ccc(OCc2cccc(C(=O)O)c2)cc1	-2	-6	109*	-10
Cc1ccc(NC(=O)CSc2nn(-c3ccccc3)c(=S)s2)cc1S(=O)(=O)N(C)C	0	1	76*	5

From PubChem
